Results on 20 molecules are retold here after ChEMBL document CHEMBL1268859, “Diarylheptanoids from the Rhizomes of Curcuma kwangsiensis” (J Nat Prod, 2010).

This assay relates to RAW264.7. Briefly: Antiinflammatory activity in mouse RAW264.7 cells assessed as inhibition of LPS-induced NO production by MTT assay. It counts as functional, cell-based. The settings on record: in the assay text read “Griess assay” for “MTT assay”. The gist of the method:
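RAW 264.7 mouse macrophages in RPMI 1640 with 10% heat-inactivated FBS, penicillin and streptomycin, seeded 1 × 10⁵ cells/well, adhered 2 h at 37 °C, 5% CO₂. Stimulated with LPS 1 µg/mL for 24 h with or without test agents at various concentrations (DMSO, 0.2% v/v final). Supernatant nitrite read with Griess reagent against a nitrite standard line. MTT viability after 24 h.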
On the technique in general: Formazan colour is commonly taken as a measure of viable cells.
As for `C[C@]12CCC(=O)C=C1CC[C@@H]1[C@@H]2[C@@H](O)C[C@@]2(C)[C@H]1CC[C@]2(O)C(=O)CO` [HYDROCORTISONE], the IC50 was 40.6 µM.

As to `COc1cc(CCC(=O)/C=C/CCc2ccc(O)cc2)ccc1O`, the IC50 was determined as 2.69 µM.

Turning to `Oc1ccc(CC[C@@H](O)CC/C=C/c2ccccc2)cc1O`, the IC50 was found to be 3.86 µM.

For `CC(=O)O[C@H](CCCCc1ccc(O)cc1)CCc1ccc(O)c(O)c1`, the IC50 amounted to 28.5 µM.

Take `Oc1ccc(CCCC[C@H](O)CCc2ccc(O)c(O)c2)cc1`: the 50% inhibitory concentration (IC50) worked out at 5.83 µM.

Regarding `COc1ccc2c(c1)c(CC(=O)O)c(C)n2C(=O)c1ccc(Cl)cc1` [INDOMETHACIN], the IC50 stood at 13 µM.

Consider `CC(=O)O[C@@H](CC/C=C/c1ccc(O)cc1)CCc1ccc(O)c(O)c1`, for which the IC50 amounted to 6.54 µM.

Turning to `Oc1ccc(CCCC[C@@H](O)CCc2ccc(O)c(O)c2)cc1`, the IC50 was 9.66 µM.

For the molecule `O=C(CCCCc1ccc(O)cc1)CCc1ccc(O)cc1`, the half-inhibitory concentration (IC50) worked out at 5.58 µM.

For the molecule `Oc1ccc(/C=C/CC[C@@H](O)CCc2ccc(O)c(O)c2)cc1`, the half-maximal inhibitory concentration (IC50) was 20.6 µM.

On to `O=C(/C=C/C=C/c1ccc(O)cc1)CCc1ccc(O)cc1`, for which the half-inhibitory concentration (IC50) stood at 4.79 µM.

As for `Oc1ccc(CC[C@H](O)CC/C=C/c2ccccc2)cc1O`, the half-maximal inhibitory concentration (IC50) is 7.34 µM.

As for `Oc1ccc(/C=C/CC[C@H](O)CCc2ccc(O)c(O)c2)cc1`, the IC50 was found to be 42 µM.

Regarding `Oc1ccc(/C=C/CC[C@@H](O)CCc2ccc(O)cc2)cc1`, the IC50 was found to be 16.1 µM.

`COc1cc(CCC(=O)CCCCc2ccc(O)cc2)ccc1O`: the concentration for half-maximal inhibition (IC50) was 10.6 µM.

Take `CC(=O)O[C@@H](CCCCc1ccc(O)cc1)CCc1ccc(O)c(O)c1`: the half-maximal inhibitory concentration (IC50) stood at 49.5 µM.

For the molecule `O=C(CC/C=C/c1ccc(O)cc1)CCc1ccc(O)cc1`, the IC50 was 8.93 µM.

With `Oc1ccc(/C=C/CC[C@H](O)CCc2ccc(O)cc2)cc1`, the half-maximal inhibitory concentration (IC50) was determined as 9.83 µM.

Consider `O=C(CC/C=C/c1ccccc1)CCc1ccc(O)cc1`, for which the concentration for half-maximal inhibition (IC50) amounted to 6.98 µM.

`CC(=O)O[C@H](CC/C=C/c1ccc(O)cc1)CCc1ccc(O)c(O)c1`: the IC50 was 15.6 µM.

As a reminder, the IC50 is the point on the concentration scale where inhibition reaches its midpoint.
